Data published in article PMC2903661 (Bioorganic & medicinal chemistry, 2010).

Tests used:
[1] = target: T1, CB2 receptors (Mus musculus, UniProt P47936); experiment: Blocking dissection study in LPS-5-day-treated CD1 mice; type: in vivo; conditions: for reduction of the specific binding of [11C]1 in whole brain: LPS-5-day mice, AM630 3 mg/kg or GW405833 2 mg/kg s.c., normalized uptake, 60 min, control CD1 mice as measure of non-specific binding
Summary of the method: (§1)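 Control CD1 mice, or CD1 mice 5 days after a single i.p. LPS dose (5 mg/kg in saline, strain O111:B4), received AM630 3 mg/kg or GW405833 2 mg/kg s.c. in DMSO; controls got DMSO vehicle. Radiotracer (~150 GBq/μmol) was given i.v. 30 min later, and tissues were harvested at 60 min and gamma-counted. Whole-brain uptake was %ID/g per body weight normalized by blood; mean ± SD, n=3.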

[2] = target: T1, CB2 receptors; experiment: Blocking dissection study in control CD1 mice; type: in vivo; conditions: AM630 3 mg/kg or GW405833 2 mg/kg s.c., 60 min
Summary of the method: as §1

[3] = target: T1, CB2 receptors; experiment: Baseline dissection biodistribution of [11C]1 in control CD1 mice; type: in vivo; conditions: i.v., whole body time-activity curve
Summary of the method: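 Male CD-1 mice (23-28 g) received the radiotracer (specific radioactivity ~150 GBq/μmol, in saline) by lateral tail vein. They were killed by cervical dislocation at various times after injection. Organs and brain were removed and dissected on ice, then weighed and gamma-counted (counting error below 3%) against injectate aliquots as standards. Uptake was expressed as %ID/g tissue.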

[4] = target: T1, CB2 receptors; type: in vivo, mice
Summary of the method: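 Male CD1 mice got a single i.p. LPS dose (5 mg/kg in saline, strain O111:B4) 3 or 5 days before i.v. radiotracer; untreated CD1 mice served as controls. At 60 min, cerebellum, hippocampus, cortex, brainstem and rest of brain were dissected, weighed and gamma-counted. Uptake was %ID/g tissue (± SD, n=3), and regional ratios were taken as 5-day LPS over control.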

[5] = target: T1, CB2 receptors; type: in vivo; conditions: APPswe/PS1dE9 mice

T1 sequence (P47936 whole entry): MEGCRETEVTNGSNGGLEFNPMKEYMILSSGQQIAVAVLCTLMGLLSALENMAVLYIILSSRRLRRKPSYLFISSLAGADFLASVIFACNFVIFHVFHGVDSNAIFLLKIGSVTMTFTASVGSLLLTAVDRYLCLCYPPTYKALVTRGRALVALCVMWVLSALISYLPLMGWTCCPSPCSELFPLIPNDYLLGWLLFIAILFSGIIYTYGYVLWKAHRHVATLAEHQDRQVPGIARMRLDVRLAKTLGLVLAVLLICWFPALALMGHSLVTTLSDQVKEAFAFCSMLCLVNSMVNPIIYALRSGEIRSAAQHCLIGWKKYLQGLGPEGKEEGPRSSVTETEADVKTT

Q: How did the “reduction of the specific binding of [11C]1 in whole brain” value [1] turn out when `COc1ccc2c(c1)c(CCN1CCOCC1)c(C)n2C(=O)c1cccc(Cl)c1Cl` [GW405833] was run?
A: 84%

Q: And the “difference in normalized whole brain uptake between baseline and blockade” value [2]?
A: little difference

Q: What does the source list for `Cc1sc(=NC(=O)C2C(C)(C)C2(C)C)n(CCO[11CH3])c1C` [[^11C]1]?
A: specific CB2 cerebral uptake ([1]; LPS-induced mouse model of neuroinflammation, summary): 78-84%; uptake of [11C]1 in the brain ([3]; brain): 0.3 %ID/g tissue; uptake of [11C]1 in the heart ([3]; heart): 0.7 %ID/g tissue; uptake of [11C]1 in the intestine ([3]; intestine): 1.5 %ID/g tissue; uptake of [11C]1 in the kidney ([3]; kidney): 2.2 %ID/g tissue; uptake of [11C]1 in the liver ([3]; liver): 4.9 %ID/g tissue; uptake of [11C]1 in the spleen ([3]; spleen): 1.3 %ID/g tissue; increase of brain uptake versus control mice, LPS three days before (Group 2) ([4]; LPS-3-day-treated CD1 mice versus control, all brain regions): insignificant increase; regional uptake ratio of Group 3 to Group 1, cerebellum ([4]; LPS-5-day-treated versus control CD1 mice, %ID/g tissue, cerebellum): 1.8; regional uptake ratio of Group 3 to Group 1, cortex ([4]; LPS-5-day-treated versus control CD1 mice, %ID/g tissue, cortex): 1.7; regional uptake ratio of Group 3 to Group 1, hippocampus ([4]; LPS-5-day-treated versus control CD1 mice, %ID/g tissue, hippocampus): 1.9; regional uptake ratio of Group 3 to Group 1, rest of the brain ([4]; LPS-5-day-treated versus control CD1 mice, %ID/g tissue, rest of the brain): 1.5

Q: With `COc1ccc(C(=O)c2c(C)n(CCN3CCOCC3)c3cc(I)ccc23)cc1` [AM630] as the compound, how does the “reduction of the specific binding of [11C]1 in whole brain” value [1] read?
A: 78%

Q: And the “reduction of radioactivity uptake by blockade in cerebellum and brainstem” value ([5]; AM630, 60 min)?
A: insignificant reduction

Q: What about the “reduction of radioactivity uptake by blockade in cortex and rest of brain” value ([5]; AM630, 60 min) of the same compound?
A: significant reduction

Q: And the “uptake difference between baseline and blockade, brainstem” value ([5]; AM630 blockade, 60 min, brainstem)?
A: 29%

Q: What about the “uptake difference between baseline and blockade, cerebellum” value ([5]; AM630 blockade, 60 min, cerebellum) of the same compound?
A: 29%

Q: And the “uptake difference between baseline and blockade, cortex” value ([5]; AM630 blockade, 60 min, cortex)?
A: 36%

Q: What about the “uptake difference between baseline and blockade, rest of brain” value ([5]; AM630 blockade, 60 min, rest of brain) of the same compound?
A: 33%

Q: And the “difference in normalized whole brain uptake between baseline and blockade” value [2]?
A: little difference
